Assay results reported in ChEMBL document CHEMBL4308887, “Synthesis and biological evaluation of clovamide analogues with catechol functionality as potent Parkinson's disease agents in vitro and in vivo” (Bioorg Med Chem Lett, 2019).

Tests used:
SH-SY5Y [1] = experiment: Neuroprotection against H2O2-induced cell death in human SH-SY5Y cells at 100 uM preincubated for 6 hrs followed by H2O2 addition and measured after 24 hrs by MTT assay relative to control; format: functional
In short: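 Human SH-SY5Y neuroblastoma cells pretreated with compound at 100 μM for 6 h, then exposed to 600 μM H₂O₂ for 24 h; viability read by MTT and expressed as protection rate relative to untreated control. DMSO below 0.1% in all groups. Primary single-concentration screen; three independent experiments.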

SH-SY5Y [2] = experiment: Neuroprotection against H2O2-induced cell death in human SH-SY5Y cells preincubated for 6 hrs followed by H2O2 addition and measured after 24 hrs by MTT assay; format: functional, cell-based
In short: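 Primary screen at 100 μM, then dose-response. SH-SY5Y cells pretreated, then exposed to 600 μM H₂O₂ (the level chosen from a 100–1000 μM, 24 h viability titration). EC₅₀ is the concentration giving 50% of maximal effect. N-acetyl-L-cysteine served as positive control. DMSO below 0.1%. Mean ± S.E.M. of three experiments.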

Compound	Activity (SH-SY5Y [1]) [%]	EC50 (SH-SY5Y [2]) [µM]
COC(=O)[C@H](Cc1ccc(O)cc1)NC(=O)/C=C/c1ccccc1	<50	–
CC(=O)N[C@@H](CS)C(=O)O [ACETYLCYSTEINE]	–	1680
COC(=O)[C@H](Cc1ccccc1)NC(=O)/C=C/c1ccccc1	<50	–
COC(=O)[C@H](Cc1ccc(O)c(O)c1)NC(=O)/C=C/c1ccccc1 [N-CINNAMOYL-DOPA METHYL ESTER]	>50	14.3
COC(=O)[C@H](Cc1ccc(O)c(O)c1)NC(=O)/C=C/c1ccc(O)c(OC)c1	>50	23.8
COC(=O)[C@H](Cc1ccc(O)cc1)NC(=O)/C=C/c1cccc(OC)c1	<50	–
COC(=O)[C@H](Cc1ccc(O)cc1)NC(=O)/C=C/c1cccc(O)c1	<50	–
COC(=O)[C@H](Cc1ccc(O)cc1)NC(=O)/C=C/c1ccc(O)cc1	<50	–
COC(=O)[C@H](Cc1ccc(O)c(O)c1)NC(=O)/C=C/c1ccc(O)c(O)c1 [N-CAFFEOYL-DOPA METHYL ESTER]	>50	15.6
COC(=O)[C@H](Cc1ccccc1)NC(=O)/C=C/c1ccc(O)cc1	<50	–
O=C(O)/C=C/c1ccc(O)c(O)c1 [CAFFEIC ACID]	–	33.8
COC(=O)[C@H](Cc1ccc(O)c(O)c1)NC(=O)/C=C/c1ccc(O)cc1	>50	19.1
COC(=O)[C@H](Cc1ccc(O)cc1)NC(=O)/C=C/c1ccc(O)c(O)c1	>50	11.3
COC(=O)[C@H](Cc1ccccc1)NC(=O)/C=C/c1ccc(O)c(OC)c1	<50	–
COC(=O)[C@H](Cc1ccc(O)c(O)c1)NC(=O)/C=C/c1cccc(O)c1	>50	17.5
COC(=O)[C@H](Cc1ccccc1)NC(=O)/C=C/c1cccc(O)c1	<50	–
